Results on one compound are retold here after ChEMBL document CHEMBL3997808 (J Med Chem, 2017).

One data set relates to MDR1. The experiment in a line: Permeability across dog MDCK cells expressing MDR1. It counts as ADME, cell-based, Canis lupus familiaris. The settings on record: read-out: permeability.
Data set [1] is described as follows: Fraction unbound in dog blood. It is filed as ADME, tissue-based, Canis lupus familiaris.
Data set [2] in a line: Drug metabolism in rat hepatocytes assessed as (S)-5-benzyl-N-(4-oxo-2,3,4,5-tetrahydrobenzo[b][1,4]oxazepin-3-yl)-1H-1,2,4-triazole-3-carboxamide formation at 10 uM measured up to 4 hrs. It counts as ADME, cell-based, Hepatocyte. In short, it runs like this: (§1)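 Compound at 10 μM was incubated with hepatocyte suspensions at 1 million cells/mL. Incubation ran at 37°C under 5% CO2:95% O2 for up to 4 h.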

The nature of data set [3]: Oral bioavailability in rat at 2.1 mg/kg. It counts as ADME, organism-based. The conditions noted are these: in vivo.
The nature of data set [4]: Drug metabolism in human hepatocytes assessed as 5-benzyl-1H-1,2,4-triazole-3-carboxylic acid formation at 10 uM measured up to 4 hrs. It counts as ADME, cell-based, Hepatocyte. In short, it runs like this: as §1
Data set [5] can be described thus: Drug metabolism in rat hepatocytes assessed as glucuronide metabolite M553 formation at 10 uM measured up to 4 hrs. It is filed as ADME, cell-based, Hepatocyte. In short, it runs like this:
as §1

Data set [6] is described as follows: Half-life in rat at 1.1 mg/kg, iv. It counts as ADME, organism-based. The conditions noted are these: in vivo.
The nature of data set [7]: Cmax in cynomolgus monkey at 1.9 mg/kg, po. The arrangement: dose 1.9 mg/kg, route oral. It counts as ADME, organism-based, Macaca fascicularis. The settings on record: in vivo.
Data set [8] can be described thus: Volume of distribution at steady state in cynomolgus monkey at 1.2 mg/kg, iv. It is filed as ADME, organism-based, Macaca fascicularis. The conditions noted are these: in vivo, read-out: Vdss.
The nature of data set [9]: Drug metabolism in cynomolgus monkey hepatocytes assessed as 5-benzyl-1H-1,2,4-triazole-3-carboxylic acid formation at 10 uM measured up to 4 hrs. It is filed as ADME, cell-based, Macaca fascicularis, Hepatocyte. In short, it runs like this:
as §1

The nature of data set [10]: Drug metabolism in rat hepatocytes assessed as glucuronide metabolite M569 formation at 10 uM measured up to 4 hrs. It counts as ADME, cell-based, Hepatocyte. In short, it runs like this: as §1
Data set [11] is described as follows: Lipophilicity, log D of the compound at pH 7.4 by RP-HPLC method. It counts as physicochemical. The settings on record: buffer. Summed up: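 Chromatographic hydrophobicity index (CHI) log D at pH 7.4, calculated from the retention time in a fast-gradient reverse-phase HPLC run.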
The nature of data set [12]: AUC in rat at 2.1 mg/kg, po. It counts as ADME, organism-based. The conditions noted are these: in vivo.
A short description of data set [13]: Drug metabolism in rat hepatocytes assessed as 5-(hydroxy(phenyl)methyl)-N-((S)-5-methyl-4-oxo-2,3,4,5-tetrahydrobenzo[b][1,4]oxazepin-3-yl)-1H-1,2,4-triazole-3-carboxamide formation at 10 uM measured up to 4 hrs. It is filed as ADME, cell-based, Hepatocyte. In short, it runs like this:
as §1

A short description of data set [14]: Clearance in cynomolgus monkey at 1.2 mg/kg, iv. It counts as ADME, organism-based, Macaca fascicularis. The conditions noted are these: in vivo.
Data set [15] can be described thus: Fraction unbound in human blood. It is filed as ADME, tissue-based.
A short description of data set [16]: Stability in cynomolgus monkey microsomes measured up to 45 mins. It is filed as ADME, Macaca fascicularis, Microsome. The settings on record: 0.75 h.
The test system of the next data set is Heart. The experiment in a line: Drug uptake in Han Wistar rat heart at 2 mg/kg, iv administered as 4 hrs infusion. It counts as ADME, organism-based. The settings on record: in vivo. Summed up:
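Rats received a 4 h iv infusion, after which terminal tissue samples were collected. Parent drug concentrations were measured in each tissue and compared with blood levels.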

Data set [17] can be described thus: Drug metabolism in rat hepatocytes assessed as (S)-3-amino-5-methyl-2,3-dihydrobenzo[b][1,4]oxazepin-4(5H)-one formation at 10 uM measured up to 4 hrs. It is filed as ADME, cell-based, Hepatocyte. Summed up:
as §1

The nature of data set [18]: Drug metabolism in human hepatocytes assessed as glucuronide metabolite M553 formation at 10 uM measured up to 4 hrs. It counts as ADME, cell-based, Hepatocyte. Summed up:
as §1

The subject of a further data set is Rattus norvegicus. The experiment in a line: Toxicity in rat at 2 to 1000 mg/kg, po after 1 month. The settings on record: in vivo, 730.5 h. It is filed as organism-based.
Data set [19] has as its target T1, Nuclear receptor subfamily 1 group I member 2 (Homo sapiens, UniProt O75469).
T1 sequence (O75469 whole entry): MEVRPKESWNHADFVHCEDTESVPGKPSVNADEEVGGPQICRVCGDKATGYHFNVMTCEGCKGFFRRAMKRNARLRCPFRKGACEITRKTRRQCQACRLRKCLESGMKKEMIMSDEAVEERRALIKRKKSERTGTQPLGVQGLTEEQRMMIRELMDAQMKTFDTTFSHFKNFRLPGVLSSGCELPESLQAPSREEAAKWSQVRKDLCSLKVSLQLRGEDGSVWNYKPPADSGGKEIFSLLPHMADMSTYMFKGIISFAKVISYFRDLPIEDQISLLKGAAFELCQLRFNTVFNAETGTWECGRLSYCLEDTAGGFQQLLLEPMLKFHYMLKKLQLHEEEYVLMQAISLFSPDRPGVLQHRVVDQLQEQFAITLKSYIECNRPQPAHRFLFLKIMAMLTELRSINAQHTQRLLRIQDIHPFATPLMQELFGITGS
Put plainly: Activation of human PXR. It is filed as ADME.

Broadly, the fraction unbound is the share of the substance not bound to proteins or other matrix. As usually defined, the half-life is how long it takes for the measured level to halve. In general, Cmax refers to the peak of the concentration-time curve. The term chromatographic logD denotes lipophilicity estimated from chromatographic retention. Usually AUC stands for the area under the concentration-time curve, a measure of exposure. A word on the clearance: it is the rate of elimination divided by the concentration. Usually EC50 stands for the concentration at which the effect is half-maximal. For the compound `CN1C(=O)[C@@H](NC(=O)c2nnc(Cc3ccccc3)[nH]2)COc2ccccc21` [GSK2982772], the Papp with MDR1 was 21 ×10⁻⁶ cm/s. For the same compound, the figures for the fraction unbound in [1] and in data set [15] were 0.11 and 0.074, respectively. Moreover, the Drug metabolism entry in data set [2], in data set [4], in [5], in data set [9], in data set [10] and in [13] was “Metabolite_Detected” in each case. Moreover, the Drug metabolism entry in [17] and in data set [18] was “Metabolite_Detected” in each case. Further, the bioavailability in [3] worked out at 110%. Besides, the half-life in data set [6] was 3.9 h. In addition, the highest level in [7] (Cmax) was 720 ng/mL. In data set [8], the Vd came to 2.2 L/kg. In data set [11], this compound registered a chromatographic logD of 3.8. Also, in [12], the AUC was 2300 ng·h/mL. The same compound showed a clearance in data set [14] of 10 mL/min/kg. In addition, the Stability result in data set [16] is given as “Stable”. Moreover, in the data set with Heart, the Drug uptake entry is reported as “Active”. Also, in the data set on Rattus norvegicus, the Activity result is “Non-Toxic”. In data set [19], this compound yielded an EC50 of 13 µM.
